{"source": "ChEMBL document CHEMBL1130127", "about": "“Synthesis, photophysical properties, in vivo photosensitizing efficacy, and human serum albumin binding properties of some novel bacteriochlorins” (J Med Chem, 1997)", "key": {"Mus musculus [1]": {"tested_on": "Mus musculus", "test": "The compound was tested in vivo for photosensitizing efficacy in DBA/2 Mice transplanted with SMT/F tumors and the activity is expressed as % response at ( 21-25 days) 24 hours post injection at 5.0 mg/kg concentration", "type": "functional, organism-based", "set-up": "dose 5 mg/kg", "summary_of_the_method": "(§1)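 Female DBA/2 HA-DD mice, 5-7 weeks old. A 1 mm SMT-F tumor piece from a donor was trocar-implanted subcutaneously in the axilla. At about 5 mm tumor diameter, sensitizer in 1% Tween 80/water was given iv; dose was based on extinction coefficient. At 3 or 24 h after injection, restrained mice had the tumor lit with 135 J/cm2 laser light at the in vivo long-wavelength maximum. Tumor response was followed to day 30; six mice/group.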"}, "Mus musculus [2]": {"tested_on": "Mus musculus", "test": "The compound was tested in vivo for photosensitizing efficacy in DBA/2 Mice transplanted with SMT/F tumors and the activity is expressed as % response at (1-5 days) 24 hours post injection at 5.0 mg/kg concentration", "type": "functional, organism-based", "set-up": "dose 5 mg/kg", "summary_of_the_method": "as §1"}, "Mus musculus [3]": {"tested_on": "Mus musculus", "test": "The compound was tested in vivo for photosensitizing efficacy in DBA/2 Mice transplanted with SMT/F tumors and the activity is expressed as % response at ( 26-30 days) 24 hours post injection at 5.0 mg/kg concentration", "type": "functional, organism-based", "set-up": "dose 5 mg/kg", "summary_of_the_method": "as §1"}, "Mus musculus [4]": {"tested_on": "Mus musculus", "test": "The compound was tested in vivo for photosensitizing efficacy in DBA/2 Mice transplanted with SMT/F tumors and the activity is expressed as % response at (11-15 days) 24 hours post injection at 5.0 mg/kg concentration", "type": "functional, organism-based", "set-up": "dose 5 mg/kg", "summary_of_the_method": "as §1"}, "Mus musculus [5]": {"tested_on": "Mus musculus", "test": "The compound was tested in vivo for photosensitizing efficacy in DBA/2 Mice transplanted with SMT/F tumors and the activity is expressed as % response at (16-20 days) 24 hours post injection at 5.0 mg/kg concentration", "type": "functional, organism-based", "set-up": "dose 5 mg/kg", "summary_of_the_method": "as §1"}, "Mus musculus [6]": {"tested_on": "Mus musculus", "test": "The compound was tested in vivo for photosensitizing efficacy in DBA/2 Mice transplanted with SMT/F tumors and the activity is expressed as % response at ( 6-10 days) 24 hours post injection at 5.0 mg/kg concentration", "type": "functional, organism-based", "set-up": "dose 5 mg/kg", "summary_of_the_method": "as §1"}, "Mus musculus [7]": {"tested_on": "Mus musculus", "test": "The compound was tested in vivo for photosensitizing efficacy in DBA/2 Mice transplanted with SMT/F tumors and the activity is expressed as % response at (16-20 days) 3 hours post injection at 5 mg/kg concentration", "type": "functional", "summary_of_the_method": "as §1"}, "Mus musculus [8]": {"tested_on": "Mus musculus", "test": "The compound was tested in vivo for photosensitizing efficacy in DBA/2 Mice transplanted with SMT/F tumors and the activity is expressed as % response at (21-25 days) 24 hours post injection at 5 mg/kg concentration; No response", "type": "functional, organism-based", "set-up": "dose 5 mg/kg", "summary_of_the_method": "as §1"}, "Mus musculus [9]": {"tested_on": "Mus musculus", "test": "The compound was tested in vivo for photosensitizing efficacy in DBA/2 Mice transplanted with SMT/F tumors and the activity is expressed as % response at (26-30 days) 24 hours post injection at 5 mg/kg concentration; No response", "type": "functional, organism-based", "set-up": "dose 5 mg/kg"}, "Mus musculus [10]": {"tested_on": "Mus musculus", "test": "The compound was tested in vivo for photosensitizing efficacy in DBA/2 Mice transplanted with SMT/F tumors and the activity is expressed as % response at (16-20 days) 3 hours post injection at 2.5 mg/kg concentration; No response", "type": "functional, organism-based", "set-up": "dose 2.5 mg/kg", "summary_of_the_method": "as §1"}, "Mus musculus [11]": {"tested_on": "Mus musculus", "test": "The compound was tested in vivo for photosensitizing efficacy in DBA/2 Mice transplanted with SMT/F tumors and the activity is expressed as % response at (21-25 days) 3 hours post injection at 5 mg/kg concentration", "type": "functional"}, "Mus musculus [12]": {"tested_on": "Mus musculus", "test": "The compound was tested in vivo for photosensitizing efficacy in DBA/2 Mice transplanted with SMT/F tumors and the activity is expressed as % response at (6-10 days) 3 hours post injection at 2.5 mg/kg concentration; No response", "type": "functional, organism-based", "set-up": "dose 2.5 mg/kg"}, "Mus musculus [13]": {"tested_on": "Mus musculus", "test": "The compound was tested in vivo for photosensitizing efficacy in DBA/2 Mice transplanted with SMT/F tumors and the activity is expressed as % response at (16-20 days) 24 hours post injection at 5 mg/kg concentration; No response", "type": "functional, organism-based", "set-up": "dose 5 mg/kg", "summary_of_the_method": "as §1"}, "Mus musculus [14]": {"tested_on": "Mus musculus", "test": "The compound was tested in vivo for photosensitizing efficacy in DBA/2 Mice transplanted with SMT/F tumors and the activity is expressed as % response at (26-30 days) 3 hours post injection at 2.5 mg/kg concentration; No response", "type": "functional, organism-based", "set-up": "dose 2.5 mg/kg"}, "Mus musculus [15]": {"tested_on": "Mus musculus", "test": "The compound was tested in vivo for photosensitizing efficacy in DBA/2 Mice transplanted with SMT/F tumors and the activity is expressed as % response at (21-25 days) 3 hours post injection at 2.5 mg/kg concentration; No response", "type": "functional, organism-based", "set-up": "dose 2.5 mg/kg", "summary_of_the_method": "as §1"}, "Mus musculus [16]": {"tested_on": "Mus musculus", "test": "The compound was tested in vivo for photosensitizing efficacy in DBA/2 Mice transplanted with SMT/F tumors and the activity is expressed as % response at (26-30 days) 3 hours post injection at 5 mg/kg concentration", "type": "functional"}, "Mus musculus [17]": {"tested_on": "Mus musculus", "test": "The compound was tested in vivo for photosensitizing efficacy in DBA/2 Mice transplanted with SMT/F tumors and the activity is expressed as % response at (6-10 days) 24 hours post injection at 5 mg/kg concentration; No response", "type": "functional, organism-based", "set-up": "dose 5 mg/kg"}, "Mus musculus [18]": {"tested_on": "Mus musculus", "test": "The compound was tested in vivo for photosensitizing efficacy in DBA/2 Mice transplanted with SMT/F tumors and the activity is expressed as % response at (1-5 days) 3 hours post injection at 5.0 mg/kg concentration", "type": "functional", "summary_of_the_method": "as §1"}, "Mus musculus [19]": {"tested_on": "Mus musculus", "test": "The compound was tested in vivo for photosensitizing efficacy in DBA/2 Mice transplanted with SMT/F tumors and the activity is expressed as % response at (11-15 days) 3 hours post injection at 2.5 mg/kg concentration; No response", "type": "functional, organism-based", "set-up": "dose 2.5 mg/kg", "summary_of_the_method": "as §1"}, "Albumin": {"target": "Albumin (Homo sapiens, UniProt P02768)", "sequence (P02768 whole entry)": "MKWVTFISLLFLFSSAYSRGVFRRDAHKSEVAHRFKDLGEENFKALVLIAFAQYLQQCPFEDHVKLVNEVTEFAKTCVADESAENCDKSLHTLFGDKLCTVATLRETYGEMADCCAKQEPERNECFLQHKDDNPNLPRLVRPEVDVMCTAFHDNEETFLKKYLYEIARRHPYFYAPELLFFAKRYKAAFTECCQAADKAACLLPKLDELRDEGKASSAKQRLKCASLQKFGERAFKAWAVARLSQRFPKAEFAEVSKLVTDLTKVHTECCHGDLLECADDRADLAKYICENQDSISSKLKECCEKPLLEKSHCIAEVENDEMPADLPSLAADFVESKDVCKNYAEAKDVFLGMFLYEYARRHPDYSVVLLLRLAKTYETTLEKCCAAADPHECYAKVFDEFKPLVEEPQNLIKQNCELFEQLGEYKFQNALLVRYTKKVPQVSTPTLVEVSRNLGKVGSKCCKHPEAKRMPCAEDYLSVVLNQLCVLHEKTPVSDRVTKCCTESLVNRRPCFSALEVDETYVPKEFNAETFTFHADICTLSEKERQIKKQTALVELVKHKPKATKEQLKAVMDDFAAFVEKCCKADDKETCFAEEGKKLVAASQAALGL", "test": "Binding affinity against Human serum albumin(Site I).", "summary_of_the_method": "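Fluorometric titration: HSA and sensitizer fixed at 1 × 10^-6 mol/L. Site probe varied 4 × 10^-7 to 2 × 10^-6 mol/L: DNSA for site I, read at 472 nm; DP for site II, read at 476 nm; excitation 340 nm. Incubated 4 °C, pH 7.0, 4 h, dark. Bound probe taken from standard curves of free probe (water) and HSA-bound probe (2.5 × 10^-5 mol/L HSA).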"}, "Mus musculus [20]": {"tested_on": "Mus musculus", "test": "The compound was tested in vivo for photosensitizing efficacy in DBA/2 Mice transplanted with SMT/F tumors and the activity is expressed as % response at (11-15 days) 3 hours post injection at 5 mg/kg concentration", "type": "functional", "summary_of_the_method": "as §1"}, "Mus musculus [21]": {"tested_on": "Mus musculus", "test": "The compound was tested in vivo for photosensitizing efficacy in DBA/2 Mice transplanted with SMT/F tumors and the activity is expressed as % response at (6-10 days) 3 hours post injection at 5 mg/kg concentration", "type": "functional"}, "Mus musculus [22]": {"tested_on": "Mus musculus", "test": "The compound was tested in vivo for photosensitizing efficacy in DBA/2 Mice transplanted with SMT/F tumors and the activity is expressed as % response at (1-5 days) 3 hours post injection at 2.5 mg/kg concentration; No response", "type": "functional, organism-based", "set-up": "dose 2.5 mg/kg", "summary_of_the_method": "as §1"}, "Mus musculus [23]": {"tested_on": "Mus musculus", "test": "The compound was tested in vivo for photosensitizing efficacy in DBA/2 Mice transplanted with SMT/F tumors and the activity is expressed as % response at (11-15 days) 24 hours post injection at 5 mg/kg concentration; No response", "type": "functional, organism-based", "set-up": "dose 5 mg/kg", "summary_of_the_method": "as §1"}, "Mus musculus [24]": {"tested_on": "Mus musculus", "test": "The compound was tested in vivo for photosensitizing efficacy in DBA/2 Mice transplanted with SMT/F tumors and the activity is expressed as % response at (1-5 days) 24 hours post injection at 5 mg/kg concentration; No response", "type": "functional, organism-based", "set-up": "dose 5 mg/kg", "summary_of_the_method": "as §1"}}, "note": "Calls of active or inactive are those of the source. The rule behind the calls is not given here."}
{"compound": "PORFIMER SODIUM", "values": [{"measurement": "Response", "setting": "Mus musculus [1]", "value": 50, "unit": "%"}, {"measurement": "Response", "setting": "Mus musculus [2]", "value": 100, "unit": "%"}, {"measurement": "Response", "setting": "Mus musculus [3]", "value": 50, "unit": "%"}, {"measurement": "Response", "setting": "Mus musculus [4]", "value": 80, "unit": "%"}, {"measurement": "Response", "setting": "Mus musculus [5]", "value": 60, "unit": "%"}, {"measurement": "Response", "setting": "Mus musculus [6]", "value": 100, "unit": "%"}]}
{"compound": "CCc1c(C)c2[nH]c1cc1[nH]c(cc3nc4c(c5nc(c2C=O)[C@@H](C)[C@@H]5CCC(=O)NC(CC(=O)OC(C)(C)C)C(=O)OC(C)(C)C)CCC4=C3C)C(O)(CC)C1(C)O", "note": "(stereo not given in full)", "values": [{"measurement": "Response", "setting": "Mus musculus [7]", "value": 80, "unit": "%"}, {"measurement": "Response", "setting": "Mus musculus [8]", "value": "inactive"}, {"measurement": "Response", "setting": "Mus musculus [9]", "value": "inactive"}, {"measurement": "Response", "setting": "Mus musculus [10]", "value": "inactive"}, {"measurement": "Response", "setting": "Mus musculus [11]", "value": 50, "unit": "%"}, {"measurement": "Response", "setting": "Mus musculus [12]", "value": "inactive"}, {"measurement": "Response", "setting": "Mus musculus [13]", "value": "inactive"}, {"measurement": "Response", "setting": "Mus musculus [14]", "value": "inactive"}, {"measurement": "Response", "setting": "Mus musculus [15]", "value": "inactive"}, {"measurement": "Response", "setting": "Mus musculus [16]", "value": 50, "unit": "%"}, {"measurement": "Response", "setting": "Mus musculus [17]", "value": "inactive"}, {"measurement": "Response", "setting": "Mus musculus [18]", "value": 100, "unit": "%"}, {"measurement": "Response", "setting": "Mus musculus [19]", "value": "inactive"}, {"measurement": "Binding constant", "setting": "Albumin", "value": "500000 l M-1"}, {"measurement": "Response", "setting": "Mus musculus [20]", "value": 100, "unit": "%"}, {"measurement": "Response", "setting": "Mus musculus [21]", "value": 100, "unit": "%"}, {"measurement": "Response", "setting": "Mus musculus [22]", "value": "inactive"}, {"measurement": "Response", "setting": "Mus musculus [23]", "value": "inactive"}, {"measurement": "Response", "setting": "Mus musculus [24]", "value": "inactive"}]}
